One assay deals with T1, PilBΔN (Chloracidobacterium thermophilum, UniProt G2LDI3).
T1 sequence (G2LDI3 140-614): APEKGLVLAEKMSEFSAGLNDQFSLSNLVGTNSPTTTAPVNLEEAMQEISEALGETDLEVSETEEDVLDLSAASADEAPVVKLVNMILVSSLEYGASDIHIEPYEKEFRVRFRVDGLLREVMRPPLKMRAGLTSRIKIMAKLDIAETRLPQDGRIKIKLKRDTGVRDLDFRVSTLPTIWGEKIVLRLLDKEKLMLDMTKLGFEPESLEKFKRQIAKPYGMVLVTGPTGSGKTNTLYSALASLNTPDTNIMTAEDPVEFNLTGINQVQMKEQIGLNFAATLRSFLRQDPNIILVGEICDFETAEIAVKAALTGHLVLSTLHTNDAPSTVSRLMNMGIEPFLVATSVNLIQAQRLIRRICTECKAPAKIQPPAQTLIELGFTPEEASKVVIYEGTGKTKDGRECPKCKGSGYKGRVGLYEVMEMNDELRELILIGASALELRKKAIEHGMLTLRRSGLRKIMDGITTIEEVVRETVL
Kind of assay: ITC ligand binding to PilBΔN. The conditions noted are these: for ΔG / ΔH / N, number of ligand binding sites per protein: ITC; for ΔG / ΔH: 25 °C; for N, number of ligand binding sites per protein: per PilBΔN hexamer.

A further assay addresses T2, PilBN (Chloracidobacterium thermophilum, UniProt G2LDI3).
T2 sequence (G2LDI3 1-146): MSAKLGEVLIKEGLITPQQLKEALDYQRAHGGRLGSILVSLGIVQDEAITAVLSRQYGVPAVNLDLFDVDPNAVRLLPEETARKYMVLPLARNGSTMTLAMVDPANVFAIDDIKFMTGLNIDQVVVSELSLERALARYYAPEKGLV
Kind of assay: ITC ligand binding to PilBN. Particulars: for binding detected by ITC: 30 μM PilBN, Supplementary Figure S4A,B. In outline: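 ITC at 25 °C, 300 rpm stirring. His-tagged PilBN (expressed in E. coli BL21(DE3)) was purified by Ni-NTA and size exclusion, dialysed into activity buffer, and set at 30 μM final in the cell. Syringe held 0.5 mM cdG, given as one 0.4 μl and 29 × 1 μl injections 150 s apart. Buffer-only heats were subtracted. Fit used a single-set-of-identical-sites model; ≥3 independent runs.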
In general terms: ITC needs no label: the signal is the heat of the interaction.

Assay [1] deals with T3, Full-length PilB (CtPilB) (Chloracidobacterium thermophilum, UniProt G2LDI3).
T3 sequence (G2LDI3 1-614): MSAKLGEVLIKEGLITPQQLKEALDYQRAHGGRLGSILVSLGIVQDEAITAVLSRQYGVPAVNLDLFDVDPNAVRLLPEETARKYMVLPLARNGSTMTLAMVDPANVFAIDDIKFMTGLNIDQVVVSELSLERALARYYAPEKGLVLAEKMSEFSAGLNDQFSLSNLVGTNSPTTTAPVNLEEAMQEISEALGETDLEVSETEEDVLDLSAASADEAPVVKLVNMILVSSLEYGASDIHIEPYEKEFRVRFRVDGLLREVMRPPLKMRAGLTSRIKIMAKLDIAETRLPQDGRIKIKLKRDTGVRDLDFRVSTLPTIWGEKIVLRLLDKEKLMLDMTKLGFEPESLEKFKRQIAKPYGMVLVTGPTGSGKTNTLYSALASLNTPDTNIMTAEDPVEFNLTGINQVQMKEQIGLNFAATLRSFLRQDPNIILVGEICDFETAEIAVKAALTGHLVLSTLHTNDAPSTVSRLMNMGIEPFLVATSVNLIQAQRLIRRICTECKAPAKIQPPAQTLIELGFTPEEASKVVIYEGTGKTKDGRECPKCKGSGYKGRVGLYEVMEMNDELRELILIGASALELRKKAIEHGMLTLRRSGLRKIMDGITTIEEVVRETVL
In words: ITC ligand binding to full-length PilB with or without effector. The conditions noted are these: for N, number of ligand binding sites per protein: per PilB hexamer. In outline: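 ITC at 25 °C using full-length hexameric PilB (expressed in E. coli XL1-Blue; Ni-NTA/SEC) dialysed into activity buffer. cdG runs: 5.3 μM protein, 0.5 mM cdG, one 0.4 μl then 29 × 1 μl injections, 150 s apart. ATPγS/ADP runs: 15 μM protein, 1 mM titrant, one 0.4 μl then 39 × 1 μl injections, 120 s apart. Optional effector pre-incubation: 15 min on ice (cdG 100 μM; ATPγS/ADP 50 μM). Buffer-only heats subtracted; single-site fit.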

The test system of a further assay is VcMshE. The conditions noted are these: in vitro; cited from earlier work.
Assay [2] concerns full-length CtPilB ATPase. In words: Malachite green-based ATPase assay of full-length CtPilB in the presence of cdG. It counts as biochemical, Chloracidobacterium thermophilum. In outline:
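Full-length PilB (75 nM) ATPase was read by malachite green phosphate endpoint after 15 min at 54 °C in activity buffer, with cdG at 0, 2 or 200 μM. Kinetic runs used 0.5 and 1.0 mM ATP with or without cdG. No-protein ATP blanks served as controls.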

The target in assay [3] is PilBΔN (truncated CtPilB without the first 139 residues) (Chloracidobacterium thermophilum). Kind of assay: SEC. (In general: Size exclusion chromatography separates by hydrodynamic size, large species first.)

Where “and” joins values, the source holds several entries; their conditions need not be identical. Equal values may be shown once. Entries after “also recorded” stand apart in the source; their conditions may differ. Read-outs that look alike come from different tables or passages of the source.

As for `Nc1ncnc2c1ncn2[C@@H]1O[C@H](COP(=O)(O)OP(=O)(O)O)[C@@H](O)[C@H]1O` [ADP], the ΔG at PilBΔN (no effector) is -7.0 kcal/mol; in assay [1] (ITC, 25 °C, no effector) it was -7.3 kcal/mol; in assay [1] (effector cdG 100 μM), -6.9 kcal/mol. Also, the ΔH was -16.2 kcal/mol and -16.2 ± 0.4 kcal/mol on PilBΔN (no effector); -15.4 kcal/mol and -15.4 ± 1.0 kcal/mol in assay [1] (ITC, 25 °C, no effector); -46.2 kcal/mol and -46.2 ± 1.6 kcal/mol in assay [1] (effector cdG 100 μM). The “N, number of ligand binding sites per protein” value (from here on “N, number … per protein”) is listed as 2.20±0.03 at PilBΔN (no effector); 2.20±0.02 in assay [1] (ITC, no effector); 1.79±0.06 in assay [1] (effector cdG 100 μM). Besides, the “binding detected by ITC” value on PilBN is on record as “no detectable binding; also recorded: without detectable binding”. The Kd in assay [1] (read-out: apparent dissociation constant KD, ITC, 25 °C, no effector, 15 μM PilB) worked out at 4.3 ± 1 µM.
In the case of `Nc1nc2c(ncn2[C@@H]2O[C@@H]3COP(=O)(O)O[C@H]4[C@@H](O)[C@H](n5cnc6c(=O)[nH]c(N)nc65)O[C@@H]4COP(=O)(O)O[C@H]3[C@H]2O)c(=O)[nH]1` [cdG, cyclic-di-GMP], in the assay with VcMshE, the “effect of cdG on ATPase activity” value is recorded as “only to a very limited extent”. Further, in assay [2] (cdG 0, 2 or 200 μM, ATP 0.5 and 1.0 mM, Supplementary Figure S5), the “effect on ATPase activity, kinetic assay” value is “not statistically significant; also recorded: did not affect”. Further, the “effect on ATPase activity, endpoint assay” value in assay [2] (cdG at 0, 2 and 200 μM, data not shown) is “no difference”. Besides, the “binding detected by ITC” value at PilBΔN (5.3 μM PilBΔN, Supplementary Figure S4C) is given as “Nor was there any detectable binding”. For the same compound, the Kd was 0.107 ± 0.014 µM on PilBN and 0.053 ± 0.01 µM in assay [1] (apparent dissociation constant KD, ITC, 25 °C, no effector, 5.3 μM PilB). The ΔG is -9.5 kcal/mol on PilBN (ITC, 25 °C, no effector) and -10.6 kcal/mol in assay [1] (effector ADP 50 μM). Also, the ΔH is -7.4 ± 0.5 kcal/mol at PilBN (ITC, 25 °C, no effector); -14.5 kcal/mol and -14.5 ± 0.13 kcal/mol in assay [1] (ITC, 25 °C, no effector); -12.0 ± 0.09 kcal/mol in assay [1] (effector ADP 50 μM); -14.0 ± 0.3 kcal/mol in assay [1] (effector ATPγS 50 μM). Besides, on PilBN (ITC, 25 °C, no effector), the “−TΔS” value was -2.1 kcal/mol. Besides, the “N, number … per protein” value stood at 1.09±0.03 at PilBN (ITC, no effector, PilBN monomer); 5.83±0.01 in assay [1] (ITC, no effector); 5.94±0.09 in assay [1] (effector ADP 50 μM); 6.33±0.08 in assay [1] (effector ATPγS 50 μM).
Take `Nc1ncnc2c1ncn2[C@@H]1O[C@H](CO[P@](=O)(O)O[P@](=O)(O)O[P@@](=O)(O)S)[C@@H](O)[C@H]1O` [ATPγS]: the Kd came to 5.2 ± 0.7 µM at PilBΔN and 3.8 ± 0.5 µM in assay [1] (apparent dissociation constant KD, ITC, 25 °C, no effector, 15 μM PilB). Besides, the ΔG was -7.2 kcal/mol at PilBΔN (no effector); -7.4 kcal/mol in assay [1] (ITC, 25 °C, no effector); -7.4 kcal/mol in assay [1] (effector cdG 100 μM). The ΔH at PilBΔN (no effector) was -11.5 kcal/mol and -11.5 ± 0.6 kcal/mol; in assay [1] (ITC, 25 °C, no effector), -10.3 ± 0.3 kcal/mol; in assay [1] (effector cdG 100 μM), -10.3 ± 0.3 kcal/mol. For the same compound, the “N, number … per protein” value at PilBΔN (no effector) was 2.42±0.07; in assay [1] (ITC, no effector), 2.8 and 2.8±0.06; in assay [1] (effector cdG 100 μM), 2.91±0.04. Besides, the “KD for PilBΔN higher than KD for full-length PilB” value at PilBΔN (PilBΔN versus full-length PilB, no effector) is on record as around 40%. In addition, at PilBN, the “binding detected by ITC” value is listed as “no detectable binding; also recorded: without detectable binding”.
`Nc1ncnc2c1ncn2[C@@H]1O[C@H](COP(=O)(O)OP(=O)(O)OP(=O)(O)O)[C@@H](O)[C@H]1O` [ATP]: in assay [1] (ITC with ATP, hydrolysis interferes), the “N, stoichiometry per PilB hexamer” value turned out to be 2.
One may read the stoichiometry N as the number of molecules, sites or subunits per partner or assembly. “PilBΔN (truncated CtPilB without the first 139 residues) (from UniProt A0ABV9NNI3 140-574) (domain or fragment)” displayed a stoichiometry N in assay [3] of 6.
